Measurements from different studies.
Lines come from different studies, so protocols differ.
Observed: metabolic stability
Species: human

| Compound | sample | tested at | time | pH | setting | scaled CLint [mL/min/kg] |
| --- | --- | --- | --- | --- | --- | --- |
| CC(=O)N(C)C1CCN(c2cc(F)cc(NC(=O)c3cc4c(F)ccc(C)c4[nH]3)c2)C1 (centres unmarked) | hepatocytes | 0.5 µM | 2 h |  |  | 64 |
| Cc1cc([C@H]2C[C@H]3CSC(N)=N[C@@]3(c3ccc(F)cc3F)CO2)on1 | liver microsomes |  |  |  |  | 55.2 |
| O=C(c1ccc(F)cc1)C1CCN(CCn2c(=O)[nH]c3ccccc3c2=O)CC1 | liver microsomes |  |  |  |  | 44.8 |
| Cc1cc(NC(=O)Cc2ccc(F)c(C#N)c2)n(CC2CCCCC2)n1 | liver microsomes |  |  |  |  | 648 |
| CC(F)(F)CN1Cc2cc(C(F)(F)F)ncc2C2=CN=C(NCc3c(F)ccc4c3CCO4)N3C=NC(C1=O)C23 (centres unmarked) | liver microsomes | 100 µM | 30 min |  |  | 9.9 |
| Nc1nc(-c2cccc(NC(=O)Nc3cccc(-c4c[nH]c(N)n4)c3)c2)c[nH]1 | liver microsomes | 5 µM |  | pH 7.4 |  | < 20.8 |
| CC(=O)Nc1cc(Nc2cc(NC3CC3)n3ncc(C#N)c3n2)ccc1N1CCC[C@H](O)C1 | hepatocytes | 1 µM |  |  | serum-free | 73 |
| C[C@H]1SC(N)=N[C@@]2(c3ccc(F)cc3F)CO[C@@H](c3cnn(C)c3)C[C@@H]12 | liver microsomes |  |  |  |  | < 8 |
| O=C1C2N=CN3C(NCc4c(F)ccc5c4CCO5)=NC=C(c4cnc(C(F)(F)F)cc4CN1CC(F)F)C23 (centres unmarked) | liver microsomes | 100 µM | 30 min |  |  | 11.4 |
| Cc1cc([C@H]2C[C@H]3[C@@H](CF)SC(N)=N[C@@]3(c3ccc(F)cc3F)CO2)on1 | liver microsomes |  |  |  |  | < 8 |
| Cc1cccnc1C(=O)Nc1ccc(N2C(=O)c3cccc(Cl)c3C2=O)c(Cl)c1 | liver microsomes | 1 µM |  | pH 7.4 |  | 16.1 |
| Nc1nc(-c2ccc(NC(=O)Nc3cc(Br)cc(Br)c3)cc2)c[nH]1 | liver microsomes | 5 µM |  | pH 7.4 |  | < 10.4 |
| CC(C)(C)n1cc2c(n1)C(O)CC1(CCN(C(=O)c3ccc4[nH]ncc4c3)CC1)O2 (centres unmarked) | liver microsomes |  |  |  |  | < 8.8 |
| Cn1cc([C@H]2C[C@H]3[C@@H](CF)SC(N)=N[C@@]3(c3ccc(F)cc3F)CO2)cn1 | liver microsomes |  |  |  |  | < 8 |
| O=C1c2ccc(OCc3cccc(F)c3)nc2CCN1c1ccc(F)cn1 | liver microsomes |  |  |  |  | 18 |
| Cc1ccc(F)c2cc(C(=O)N[C@@H]3CCC[C@H](N4CCN(C)C(=O)C4)C3)[nH]c12 | hepatocytes | 0.5 µM | 2 h |  |  | 23.7 |
| Cn1cc([C@H]2C[C@H]3CSC(N)=N[C@@]3(c3ccc(F)cc3F)CO2)cn1 | liver microsomes |  |  |  |  | 9.1 |
| Nc1nc(-c2ccc(NC(=O)Nc3ccc(-c4c[nH]c(N)n4)c(F)c3)cc2F)c[nH]1 | liver microsomes | 5 µM |  | pH 7.4 |  | < 20.8 |
| Cc1ccc(F)c2cc(C(=O)N[C@@H]3CCC[C@H](c4ccncc4)C3)[nH]c12 | hepatocytes | 0.5 µM | 2 h |  |  | 32.3 |
| O=C1NCCc2nc(OCc3cccc(F)c3)ccc21 | liver microsomes |  |  |  |  | 25 |
